The record followed here is ChEMBL document CHEMBL4680108, “Ancistrolikokine E, a 5,8'-Coupled Naphthylisoquinoline Alkaloid, Eliminates the Tolerance of Cancer Cells to Nutrition Starvation by Inhibition of the Akt/mTOR/Autophagy Signaling Pathway” (2018).

For experiment [1], the system named is PANC-1. In words: Inhibition of Akt/mTOR signaling pathway in human PANC-1 cells cultured in nutrient-deprived medium assessed as decrease in total Akt level measured after 6 hrs by Western blot analysis. The format is cell-based. Particulars: dose 2.5-40 µM. The procedure, abridged: (§1)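 Western blot of PANC-1 cells exposed to compound at different concentrations for 6 h in NDM or DMEM. Probed for total and phosphorylated Akt and mTOR and for GβL. Band levels compared with untreated control cells in NDM.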

Experiment [2] relates to PANC-1. In words: Inhibition of colony formation in human PANC-1 cells cultured in nutrient rich DMEM medium measured after 24 hrs by crystal violet staining based assay. Conditions: dose 2.5-10 µM. The class given is functional, cell-based. An outline of the steps:
(§2)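 PANC-1 cells (5 × 10^2/well) attached in DMEM for 24 h, then exposed to 0, 2.5, 5 or 10 μM in DMEM for 24 h (triplicate). Washed, grown in fresh compound-free DMEM for 12 days, fixed in 4% formaldehyde and stained with crystal violet for 10 min. Colony area measured as a percentage of well area.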

The test system of experiment [3] is PANC-1. In words: Anticancer activity against human PANC-1 cells assessed as induction of morphological changes at 10 uM measured after 7 hrs by digital cell imaging analysis. The format is functional, cell-based. An outline of the steps: (§3)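 PANC-1 cells (3 × 10^6) in 35 mm dishes in nutrient-deprived medium (NDM), treated with 10 μM; kept in a stage-top incubator at 37 °C, 5% CO2. Phase-contrast images taken every 10 min for 24 h (145 frames, 20× objective). Untreated cells in NDM served as control.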

Experiment [4] relates to PANC-1. In words: Anticancer activity against human PANC-1 cells assessed as inhibition of cell motility at 10 uM measured within 90 mins by digital cell imaging analysis. The class given is functional, cell-based. Particulars: time min <=90. The procedure, abridged: as §3
For experiment [5], the system named is PANC-1. In words: Induction of necrosis in human PANC-1 cells cultured in nutrient-deprived medium assessed as round cell morphology at 5 uM measured after 24 hrs by ethidium bromide/acridine orange staining based phase contrast microscopy. The format is functional. An outline of the steps:
(§4)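 PANC-1 cells (2 × 10^5/well) attached in DMEM for 24 h, washed twice with PBS, then treated in NDM (1.25, 2.5, 5 μM; control in NDM alone) for 24 h. Stained with ethidium bromide/acridine orange and imaged in phase-contrast and red/green fluorescence modes (20× objective).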

The subject of experiment [6] is PANC-1. In words: Anticancer activity against human PANC-1 cells assessed as cell death at 10 uM measured after 13 hrs by digital cell imaging analysis. The format is functional, cell-based. The procedure, abridged: as §3
The subject of experiment [7] is PANC-1. In words: Inhibition of autophagy in human PANC-1 cells cultured in nutrient-deprived medium assessed as inhibition of LC3-2 expression after 6 hrs by Western blot analysis. The format is functional, cell-based. Conditions: dose 2.5-40 µM.
Experiment [8] has as its system PANC-1. In words: Induction of apoptotic cell death in human PANC-1 cells cultured in nutrient-deprived medium assessed as chromatin fragmentation at 5 uM measured after 24 hrs by Hoechst 33342 staining based phase-contrast digital microscopy. The class given is functional. The procedure, abridged: (§5)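 Cells (2 × 10^5) plated in 35 mm dishes, left 24 h to attach, washed twice with PBS, then given 5 μM in NDM for 24 h. Hoechst 33342 added directly to the medium for 5 min. Imaged in phase-contrast and fluorescence modes (20× objective).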

Experiment [9] relates to PANC-1. In words: Inhibition of Akt/mTOR signaling pathway in human PANC-1 cells cultured in nutrient-deprived medium assessed as decrease in total Akt level at 20 uM measured after 6 hrs by Western blot analysis relative to control. The class given is cell-based. An outline of the steps:
as §1

The test system of experiment [10] is PANC-1. In words: Inhibition of autophagy in human PANC-1 cells cultured in nutrient-deprived medium assessed as inhibition of Beclin-1 expression after 6 hrs by Western blot analysis. The class given is functional, cell-based. Particulars: dose 2.5-40 µM.
Experiment [11] deals with PANC-1. In words: Induction of morphological changes in human PANC-1 cells cultured in nutrient-deprived medium assessed as cell death measured after 24 hrs by ethidium bromide/acridine orange staining based phase contrast microscopy. The format is functional. Particulars: dose 1.25-5 µM. The procedure, abridged:
as §4

Experiment [12] concerns PANC-1. In words: Inhibition of autophagy in human PANC-1 cells cultured in nutrient-deprived medium assessed as inhibition of Atg5 expression after 6 hrs by Western blot analysis. The format is functional, cell-based. Particulars: dose 2.5-40 µM.
Experiment [13] concerns PANC-1. In words: Inhibition of autophagy in human PANC-1 cells cultured in nutrient-deprived medium assessed as inhibition of LC3-1 expression at 40 uM after 6 hrs in presence of chloroquine by Western blot analysis. The class given is functional, cell-based.
The test system of experiment [14] is PANC-1. In words: Inhibition of Akt/mTOR signaling pathway in human PANC-1 cells cultured in nutrient-deprived medium assessed as decrease in total mTOR level measured after 6 hrs by Western blot analysis. The format is cell-based. Conditions: dose 2.5-40 µM. The procedure, abridged: as §1
Experiment [15] deals with PANC-1. In words: Induction of apoptotic cell death in human PANC-1 cells cultured in nutrient-deprived medium assessed as formation of apoptotic bodies at 5 uM measured after 24 hrs by Hoechst 33342 staining based phase-contrast digital microscopy. The format is functional. An outline of the steps:
as §5

Experiment [16] has as its system PANC-1. In words: Inhibition of Akt/mTOR signaling pathway in human PANC-1 cells cultured in nutrient-deprived medium assessed as decrease in total mTOR level at 40 uM measured after 6 hrs by Western blot analysis relative to control. The format is cell-based. An outline of the steps: as §1
For experiment [17], the system named is PANC-1. In words: Anti-austerity activity against nutrient-deprived human PANC-1 cells assessed as cell death incubated for 24 hrs by WST-8 assay. The format is functional. The procedure, abridged:
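Human PANC-1 pancreatic cancer cells tested in parallel in nutrient-deprived medium (NDM) and in nutrient-rich DMEM. PC50 is the concentration that kills 50% of cells in NDM without toxicity in DMEM.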

Experiment [18] deals with PANC-1. In words: Induction of apoptotic cell death in human PANC-1 cells cultured in nutrient-deprived medium assessed as membrane blebbing at 5 uM measured after 24 hrs by Hoechst 33342 staining based phase-contrast digital microscopy. The class given is functional. An outline of the steps:
as §5

Experiment [19] deals with PANC-1. In words: Inhibition of colony formation in human PANC-1 cells at 2.5 uM cultured in nutrient rich DMEM medium measured after 24 hrs by crystal violet staining based assay relative to control. The format is functional. The procedure, abridged:
as §2

Experiment [20] has as its system PANC-1. In words: Inhibition of colony formation in human PANC-1 cells at 5 uM cultured in nutrient rich DMEM medium measured after 24 hrs by crystal violet staining based assay relative to control. The format is functional. The procedure, abridged:
as §2

Experiment [21] concerns PANC-1. In words: Inhibition of autophagy in human PANC-1 cells cultured in nutrient-deprived medium after 6 hrs by MDC-staining based fluorescence microscopy analysis. Particulars: dose 40.0 µM. The class given is functional, cell-based. An outline of the steps: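 PANC-1 cells under nutrient starvation given monodansylcadaverine with or without compound for 6 h. Autolysosome fluorescence viewed in fluorescence and phase-contrast modes.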

In experiment [22] the test system is PANC-1. In words: Inhibition of autophagy in human PANC-1 cells cultured in nutrient-deprived medium assessed as inhibition of LC3-1 expression after 6 hrs by Western blot analysis. The class given is functional, cell-based. Conditions: dose 2.5-40 µM.

The source made the active and inactive calls. No cut-off for these calls is given here.

For `COc1cc(OC)c(-c2ccc(O)c3c(OC)cc(C)cc23)c2c1C(C)=N[C@H](C)C2`, the inhibition result in the experiment on PANC-1 [1] was “Dose-dependent effect”; with PANC-1 [2] it was “Dose-dependent effect”; with PANC-1 [7], “Dose-dependent effect”; in the experiment with PANC-1 [9], 48%; with PANC-1 [10] it was “Dose-dependent effect”; in the experiment with PANC-1 [12] it was “Dose-dependent effect”. For the same molecule, the values for the inhibition result with PANC-1 [14], in the experiment on PANC-1 [16] and in the experiment with PANC-1 [22] were “Dose-dependent effect”, 100% and “Dose-dependent effect”, respectively. Moreover, the result with PANC-1 [3], with PANC-1 [5], with PANC-1 [6] and in the experiment on PANC-1 [18] was Active. Besides, the inhibition entry in the experiment with PANC-1 [4], in the experiment on PANC-1 [13] and in the experiment with PANC-1 [21] was “Active” throughout. The outcome with PANC-1 [8] and in the experiment with PANC-1 [15] was inactive. Further, the Activity entry in the experiment with PANC-1 [11] and in the experiment on PANC-1 [17] was “Dose-dependent effect” each time. Also, in the experiment on PANC-1 [17], the PC50 amounted to 2.5 µM. Moreover, in the experiment on PANC-1 [19], the inhibition at 2.5 µM was at most 90%. In the experiment with PANC-1 [20], at 5 µM the inhibition was 100%.
